SMILES strings stand for the structures. Active and inactive are the calls of the source. The calls are words filed in the database; no cut-off is given here.

The subject of data set [1] is Mus musculus. Kind of data set: Neurotoxicity in albino Carworth Farms No.1 mouse assessed as motor impairment at 30 mg/kg, ip after 4 hrs by rotarod test. It is filed as toxicity, organism-based. Also on record: dose 30 mg/kg, route intraperitoneal. As to conditions: in vivo. Put shortly: (§1)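 Rotorod neurotoxicity in mice at 6 r.p.m. Compound given i.p. (30, 100, 300 mg/kg) in 0.5% methylcellulose; tested at 30 min and 4 h. Impairment is inability to keep equilibrium on the rod for a given time; scored as impaired/tested.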
Background: Falling from the rotarod earlier than controls is read as motor impairment.

In data set [2] the test system is Mus musculus. Put plainly: Anticonvulsant activity in albino Carworth Farms No.1 mouse assessed as protection against subcutaneous metrazol-induced seizure at 100 mg/kg, ip after 0.5 hrs. It is filed as functional, organism-based. Also on record: dose 100 mg/kg. Put shortly: (§2)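 Mouse scMET test. Compound given i.p. (30, 100 or 300 mg/kg) in 0.5% methylcellulose. Pentylenetetrazole 85 mg/kg (CD97) given s.c. at 0.5 or 4 h, then mice observed for 30 min. Protection is absence of clonic spasms; scored as protected/tested.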

The subject of data set [3] is Mus musculus. Kind of data set: Neurotoxicity in albino Carworth Farms No.1 mouse assessed as motor impairment at 100 mg/kg, ip after 0.5 hrs by rotarod test. It is filed as toxicity, organism-based. The arrangement: dose 100 mg/kg, route intraperitoneal. Particulars: in vivo. Put shortly:
as §1

The subject of data set [4] is Mus musculus. Put plainly: Anticonvulsant activity in albino Carworth Farms No.1 mouse assessed as protection against maximal electroshock-induced seizure at 300 mg/kg, ip after 0.5 hrs. It counts as functional, organism-based. The arrangement: dose 300 mg/kg. Summed up:
(§3)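 Mouse MES test with compound given i.p. (30, 100 or 300 mg/kg) in 0.5% methylcellulose; tested at 0.5 and 4 h. Corneal stimulus of 50 mA at 60 Hz for 0.2 s, electrodes primed with 0.5% butacaine in 0.9% NaCl. Protection is abolition of hindlimb tonic extension; scored as protected/tested.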
A general note: In the maximal electroshock model the usual endpoint is tonic extension of the hind limbs.

Data set [5] concerns Mus musculus. Put plainly: Anticonvulsant activity in albino Carworth Farms No.1 mouse assessed as protection against maximal electroshock-induced seizure at 100 mg/kg, ip after 0.5 hrs. It counts as functional, organism-based. The arrangement: dose 100 mg/kg. Summed up:
as §3

Data set [6] has as its system Mus musculus. Kind of data set: Neurotoxicity in albino Carworth Farms No.1 mouse assessed as motor impairment at 300 mg/kg, ip after 4 hrs by rotarod test. It is filed as toxicity, organism-based. Also on record: dose 300 mg/kg, route intraperitoneal. Particulars: in vivo. Put shortly:
as §1

For data set [7], the system named is Mus musculus. Put plainly: Anticonvulsant activity in albino Carworth Farms No.1 mouse assessed as protection against subcutaneous metrazol-induced seizure at 300 mg/kg, ip after 4 hrs. It is filed as functional, organism-based. Also on record: dose 300 mg/kg. Put shortly:
as §2

Data set [8] concerns Mus musculus. Kind of data set: Anticonvulsant activity in albino Carworth Farms No.1 mouse assessed as protection against subcutaneous metrazol-induced seizure at 300 mg/kg, ip after 0.5 hrs. It counts as functional, organism-based. Also on record: dose 300 mg/kg. Put shortly: as §2
The subject of data set [9] is Mus musculus. Put plainly: Anticonvulsant activity in albino Carworth Farms No.1 mouse assessed as protection against maximal electroshock-induced seizure at 300 mg/kg, ip after 4 hrs. It counts as functional, organism-based. The arrangement: dose 300 mg/kg. Put shortly: as §3
Data set [10] concerns Mus musculus. Kind of data set: Anticonvulsant activity in albino Carworth Farms No.1 mouse assessed as protection against maximal electroshock-induced seizure at 30 mg/kg, ip after 4 hrs. It counts as functional, organism-based. Also on record: dose 30 mg/kg. Summed up: as §3
Data set [11] concerns Mus musculus. Put plainly: Anticonvulsant activity in albino Carworth Farms No.1 mouse assessed as protection against subcutaneous metrazol-induced seizure at 30 mg/kg, ip after 0.5 hrs. It is filed as functional, organism-based. The arrangement: dose 30 mg/kg. Put shortly:
as §2

Data set [12] concerns Mus musculus. Kind of data set: Neurotoxicity in albino Carworth Farms No.1 mouse assessed as motor impairment at 30 mg/kg, ip after 0.5 hrs by rotarod test. It is filed as toxicity, organism-based. Also on record: dose 30 mg/kg, route intraperitoneal. As to conditions: in vivo. Summed up: as §1
Data set [13] relates to Mus musculus. Kind of data set: Anticonvulsant activity in albino Carworth Farms No.1 mouse assessed as protection against maximal electroshock-induced seizure at 30 mg/kg, ip after 0.5 hrs. It is filed as functional, organism-based. Also on record: dose 30 mg/kg. Put shortly: as §3
Data set [14] concerns Mus musculus. Kind of data set: Neurotoxicity in albino Carworth Farms No.1 mouse assessed as motor impairment at 300 mg/kg, ip after 0.5 hrs by rotarod test. It counts as toxicity, organism-based. Also on record: dose 300 mg/kg, route intraperitoneal. Particulars: in vivo. Summed up: as §1
The test system of data set [15] is Mus musculus. Kind of data set: Toxicity in albino Carworth Farms No.1 mouse subcutaneous metrazol-induced seizure model assessed as myoclonic jerk at 300 mg/kg, ip after 0.5 hrs. It is filed as organism-based. The arrangement: dose 300 mg/kg. As to conditions: in vivo, sc.
Data set [16] relates to Mus musculus. Put plainly: Anticonvulsant activity in albino Carworth Farms No.1 mouse assessed as protection against maximal electroshock-induced seizure at 100 mg/kg, ip after 4 hrs. It is filed as functional, organism-based. Also on record: dose 100 mg/kg. Put shortly:
as §3

Data set [17] deals with Mus musculus. Put plainly: Toxicity in albino Carworth Farms No.1 mouse assessed as death following tonic extension at 300 mg/kg, ip after 0.5 hrs by rotarod test. It counts as organism-based. Also on record: dose 300 mg/kg, route intraperitoneal. As to conditions: in vivo. Summed up:
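Mice (18–25 g) were given 30, 100 or 300 mg/kg i.p. in 0.5% (v/v) aqueous methylcellulose. Neurotoxicity was checked on a 6 r.p.m. rotorod 30 min and 4 h after dosing and scored as inability to keep equilibrium. Death following tonic extension and sedation were recorded as observations (number of animals/number tested).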

In data set [18] the test system is Mus musculus. Kind of data set: Anticonvulsant activity in albino Carworth Farms No.1 mouse assessed as protection against subcutaneous metrazol-induced seizure at 30 mg/kg, ip after 4 hrs. The arrangement: dose 30 mg/kg. It is filed as functional, organism-based. Put shortly: as §2
Data set [19] concerns Mus musculus. Kind of data set: Anticonvulsant activity in albino Carworth Farms No.1 mouse assessed as protection against subcutaneous metrazol-induced seizure at 100 mg/kg, ip after 4 hrs. It is filed as functional, organism-based. Also on record: dose 100 mg/kg. Put shortly: as §2
Data set [20] concerns Mus musculus. Kind of data set: Anticonvulsant activity in ip dosed albino Carworth Farms No.1 mouse assessed as time needs to show peak effect for electric-current for 3 secs-induced seizure after 0.25 hrs by 6Hz minimal clonic seizure test. It counts as functional.
The nature of data set [21]: Neurotoxicity in ip dosed albino Carworth Farms No.1 mouse assessed as motor impairment after 0.25 hrs by rotarod test. It is filed as toxicity, organism-based. As to conditions: Carworth Farms No.1 (albino), in vivo. Put shortly: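 Mouse quantification at the time of peak effect, compound given i.p. in 0.5% methylcellulose. Groups of at least eight mice received varied doses until at least two points fell between 100 and 0% response. PI = TD50/ED50 MES.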

The subject of data set [22] is Mus musculus. Kind of data set: Anticonvulsant activity in ip dosed albino Carworth Farms No.1 mouse assessed as protection against maximal electroshock-induced seizure after 0.25 hrs. It is filed as functional. Particulars: albino Carworth Farms No.1, ip. Put shortly: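 Mouse quantification at the time of peak effect, compound given i.p. in 0.5% methylcellulose. Groups of at least eight mice received varied doses until at least two points fell between 100 and 0% response. ED50 (MES, scMET) and TD50 (rotorod) with 95% CI by probit analysis (Finney). PI = TD50/ED50 MES.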

Data set [23] relates to Rattus norvegicus. Kind of data set: Anticonvulsant activity in po dosed albino Sprague-Dawley rat assessed as protection against maximal electroshock-induced seizure after 0.25 hrs. It is filed as functional. Summed up: (§4)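 Rats dosed orally, compound in 0.5% methylcellulose. MES at 150 mA, 60 Hz, 0.2 s; scMET with pentylenetetrazole 70 mg/kg s.c. plus 30 min observation; rotorod for toxicity.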

The nature of data set [24]: Neurotoxicity in po dosed albino Sprague-Dawley rat assessed as motor impairment after 0.25 hrs by rotarod test. As to conditions: in vivo. It is filed as toxicity, organism-based. Summed up: as §4
Data set [25] relates to Rattus norvegicus. Put plainly: Anticonvulsant activity in po dosed Sprague-Dawley rat assessed as time needs to show peak effect for protection against subcutaneous metrazol-induced seizure after 0.25 hrs. It counts as functional. Summed up:
as §4

Data set [26] has as its system Mus musculus. Kind of data set: Anticonvulsant activity in ip dosed albino Carworth Farms No.1 mouse assessed as time needs to show peak effect for protection against subcutaneous metrazol-induced seizure. It is filed as functional.
In data set [27] the test system is Mus musculus. Put plainly: Anticonvulsant activity in ip dosed albino Carworth Farms No.1 mouse assessed as protection against electric-current for 3 secs-induced seizure after 0.25 hrs by 6Hz minimal clonic seizure test. It is filed as functional. As to conditions: albino Carworth Farms No.1, ip.

With `Cl.O=C1CN2CCC[C@H]2C(=O)N1CCc1ccccc1`, the Activity entry in data set [1] is “Non-toxic”; in data set [3], “Non-toxic”; in [6] it was “Non-toxic”; in data set [12] it was “Non-toxic”; in [14], “Toxic”; in data set [15], “Toxic”. Besides, in data set [17], the Activity entry was “Toxic”. Moreover, the outcome in [2], in data set [5], in [7], in data set [10], in [11] and in data set [13] was inactive. The result in data set [16], in data set [18] and in data set [19] was inactive. The outcome in data set [4], in data set [8] and in data set [9] was Active.
A word on the TD50: it is the 50% point of the dose-response relation for the toxic effect studied. One may read the ED50 as the midpoint of the dose-response relation. Consider `CCC1(C)CC(=O)NC1=O` (configuration not stated) [ETHOSUXIMIDE], for which the Time in [20], in data set [25] and in data set [26] was 0.25 h throughout. Moreover, the figures for the TD50 at 0.25 h in data set [21] and in data set [24] were 341 mg/kg and more than 500 mg/kg, respectively. In addition, the ED50 in data set [22] was more than 500 mg/kg; in data set [23] it was more than 500 mg/kg; in [27], 167 mg/kg.

(Values after ChEMBL document CHEMBL1909525, “Synthesis and anticonvulsant activity of novel 2,6-diketopiperazine derivatives. Part 1: perhydropyrrole[1,2-a]pyrazines” (Eur J Med Chem, 2011).)
